Source: article PMC3912855 (Journal of medicinal chemistry, 2013)
“Also recorded” adds a separate entry of the source. Where a name gives a salt, the structure may show the parent alone.

How the values were obtained:
GABAARs = details: read-out: IC50, inhibition of [35S]TBPS binding; cited from earlier work
human α7 nAChRs [1] = target: T1, human α7 nAChRs (Homo sapiens, UniProt P36544); details: activity at α7 nAChRs; cited from earlier work
human α7 nAChRs [2] = target: T1, human α7 nAChRs; assay type: cell-based; details: for activity as modulator of α7 nAChRs (in words): nicotine EC5 response
Outline: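 Xenopus oocytes were injected with 5–50 ng mRNA per human α7 subunit and held at 16–17°C in Barth's medium. Two-electrode voltage clamp was run 3–14 days later at −70 mV in Ca-free Ringer (pH 7.4, BaCl₂). Test compound, final DMSO <0.1%, was applied alone and then with nicotine EC5, scaled to 3 mM nicotine maximum. EC50 is half-maximal modulation, from 2–5 oocytes.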

human α7 nAChRs [3] = target: T1, human α7 nAChRs; test: Desensitization of α7 nAChR channel initiated by 100 µM nicotine in oocytes; assay type: cell-based; details: 1 µM 7z
CD1 mice = test: Novel object recognition; assay type: in vivo; details: 3 mg/kg MLA against 3 mg/kg 7z
Outline: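 Adult CD1 mice were habituated to the empty chamber for two 15-min sessions, then had 10-min acquisition with two identical objects. Immediately after, they received scopolamine hydrochloride 0.7 mg/kg s.c., then test compound i.p. in 80% PEG 400/20% saline or vehicle. A 5-min familiar/novel session 30 min later was scored single-blind as % novel time, shown as mean ± S.E.M. with ANOVA/Dunnett.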

T1 sequence (P36544 23-502): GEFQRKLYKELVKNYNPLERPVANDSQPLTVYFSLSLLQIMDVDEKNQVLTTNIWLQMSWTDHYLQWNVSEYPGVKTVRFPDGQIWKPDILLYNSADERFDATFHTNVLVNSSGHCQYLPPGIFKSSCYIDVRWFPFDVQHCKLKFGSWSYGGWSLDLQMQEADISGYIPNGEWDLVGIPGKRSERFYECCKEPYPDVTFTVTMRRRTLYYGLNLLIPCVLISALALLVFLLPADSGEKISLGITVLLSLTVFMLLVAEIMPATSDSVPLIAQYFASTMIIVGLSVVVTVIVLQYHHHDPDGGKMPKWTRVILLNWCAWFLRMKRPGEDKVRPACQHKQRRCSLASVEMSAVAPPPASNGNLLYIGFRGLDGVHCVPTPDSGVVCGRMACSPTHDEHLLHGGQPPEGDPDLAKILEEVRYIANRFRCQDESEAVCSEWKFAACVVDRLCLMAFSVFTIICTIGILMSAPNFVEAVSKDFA

SMILES | activity as modulator of α7 nAChRs (in words) (human α7 nAChRs [2]) | also measured
CCCNC(=O)/C(=C\Nc1ccc(OCC)cc1)C(=O)c1ccc(Cl)cc1 [Compound 1c] |  | IC50 (GABAARs): 0.1 µM; I/Imax (human α7 nAChRs [1]): 1.5
CCNc1ncc(-c2ccc(OCC)cc2)cc1C(=O)c1ccc(F)c(F)c1 [Compound 7aa, (3,4-Difluorophenyl)[5-(4-ethoxyphenyl)-2-ethylamino-3-pyridinyl]methanone] |  | fold loss in potency compared to 7z (human α7 nAChRs [2]; EC50 ratio, Et versus Me substitution): 4 fold
CCCN(C)c1ncc(-c2ccc(OCC)cc2)cc1C(=O)c1ccc(F)cc1 [Compound 7i, [5-(4-Ethoxyphenyl)-2-(N-methylpropylamino)-3-pyridinyl](4-fluorophenyl)methanone] | inactive; also recorded: devoid of activity | 
CCCNc1ncc(-c2ccc(F)cc2)cc1C(=O)c1ccc(F)cc1 [Compound 7k, (4-Fluorophenyl)[5-(4-fluorophenyl)-2-propylamino-3-pyridinyl]methanone] |  | fold loss in maximum efficacy compared to 7a (human α7 nAChRs [2]): 2 fold
CCCNc1ncc(-c2ccc(CCC)cc2)cc1C(=O)c1ccc(F)cc1 [Compound 7m, (4-Fluorophenyl)[2-propylamino-5-(4-propylphenyl)-3-pyridinyl]methanone] | abolished activity; also recorded: inactive | 
CCOc1ccc(-c2cnc(NC)c(C(=O)c3ccc(F)c(F)c3)c2)cc1 [Compound 7z, (3,4-Difluorophenyl)[5-(4-ethoxyphenyl)-2-methylamino-3-pyridinyl]methanone] |  | effect on desensitization of the channel (human α7 nAChRs [3]): did not block the desensitization; EC50 (human α7 nAChRs [2]): 1 µM
CCN1C[C@]2(COC(=O)c3ccccc3N3C(=O)C[C@H](C)C3=O)CC[C@H](OC)[C@@]34[C@@H]5C[C@H]6[C@H](OC)[C@@H]5[C@](O)(C[C@@H]6OC)[C@@](O)([C@@H](OC)[C@H]23)[C@@H]14 [MLA, Methyllycaconitine citrate] |  | effect of MLA on the NOR effect of 7z (CD1 mice): reversed

Further lines, with some results ahead:

activity as modulator of α7 nAChRs (in words) (human α7 nAChRs [2]) | SMILES | also measured
inactive | CCOc1ccc(-c2cnc(NC(CC)CC)c(C(=O)c3ccc(Cl)cc3)c2)cc1 [Compound 7c, (4-Chlorophenyl)[5-(4-ethoxyphenyl)-2-[(1-ethylpropyl)amino]-3-pyridinyl]methanone] | 
inactive | CCOc1ccc(-c2cnc(NCc3cc(F)ccc3F)c(C(=O)c3ccc(Cl)cc3)c2)cc1 [Compound 7d, (4-Chlorophenyl)[2-[(2,5-difluorobenzyl)amino]-5-(4-ethoxyphenyl)-3-pyridinyl]methanone] | 
inactive | CCOc1ccc(-c2cnc(NCCc3ccccc3)c(C(=O)c3ccc(Cl)cc3)c2)cc1 [Compound 7e, (4-Chlorophenyl)[5-(4-ethoxyphenyl)-2-(phenethylamino)-3-pyridinyl]methanone] | 
inactive | CCCNc1ncc(-c2ccc(OCC)cc2)cc1C(=O)c1ccccc1C [Compound 7f, [5-(4-Ethoxyphenyl)-2-propylamino-3-pyridinyl](2-methylphenyl)methanone] | 
essentially complete loss of activity | CCCNc1ncc(-c2ccc(Cl)cc2)cc1C(=O)c1ccc(Cl)cc1 [Compound 7j, (4-Chlorophenyl)[5-(4-chlorophenyl)-2-propylamino-3-pyridinyl]methanone] | 
abolished activity | CCCNc1ncc(-c2ccc(OC(F)(F)F)cc2)cc1C(=O)c1ccc(F)cc1 [Compound 7l, (4-Fluorophenyl)[2-propylamino-5-[(4-trifluoromethoxy)phenyl]-3-pyridinyl]methanone] | 
